Assay [1] concerns Bipolaris maydis. The assay can be described thus: Antifungal activity against Cochliobolus heterostrophus assessed as inhibition of radial growth on potato dextrose. It is filed as functional, organism-based. Summed up:
(§1)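 Radial growth inhibition on potato dextrose or Czapek agar across 100-0.1 mg L-1. ED50 calculated for each compound.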

Assay [2] deals with Ustilago maydis. The assay can be described thus: Antifungal activity against Ustilago maydis assessed as inhibition of radial growth on potato dextrose. In kind it is functional, organism-based. Conditions: Mycosarcoma maydis.
In assay [3] the test system is Pyrenophora teres. Put plainly: Antifungal activity against Pyrenophora teres assessed as inhibition of radial growth on potato dextrose. In kind it is functional, organism-based.
Assay [4] relates to Botrytis cinerea. The assay can be described thus: Antifungal activity against Botryotinia fuckelianaassessed as inhibition of radial growth on potato dextrose. It is filed as functional, organism-based. The procedure, abridged:
as §1

In assay [5] the test system is Oculimacula yallundae. The assay can be described thus: Antifungal activity against Oculimacula yallundae assessed as inhibition of radial growth on potato dextrose. It is filed as functional, organism-based. Summed up:
as §1

The test system of assay [6] is Podosphaera fuliginea. Put plainly: Fungicidal activity against Podosphaera fuliginea inoculated in […] placed in growth room after 24 hr incubation assessed as direct protection after 6 to 10 days. In kind it is functional.
Assay [7] has as its system Cercospora beticola. The assay can be described thus: Antifungal activity against Cercospora beticola assessed as inhibition of radial growth on potato dextrose. It is filed as functional, organism-based. The procedure, abridged: as §1
Assay [8] concerns Uromyces appendiculatus. The assay can be described thus: Fungicidal activity against Uromyces appendiculatus inoculated in Phaseolus vulgaris placed in growth room after 24 hr incubation assessed as direct protection after 6 to 10 days. It is filed as functional. The procedure, abridged:
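Bean plants grown at 22 ± 1 °C, 80 ± 10% RH. Compound in acetone/water (1:4 v/v) with Tween 20 (0.4 mg mL-1) was sprayed on leaves until moist at 100 to 0.001 mg L-1. One day later leaves were inoculated with U. appendiculatus uredospores (1 × 10^5 spores mL-1), held 24 h at 22 ± 2 °C and 100% RH, then moved to the growth room. Scored at 6, 8 and 10 days as MIC.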

For assay [9], the system named is Fusarium graminearum. Put plainly: Antifungal activity against Fusarium graminearum assessed as inhibition of radial growth on potato dextrose. In kind it is functional, organism-based. The procedure, abridged: as §1
Assay [10] deals with Uromyces appendiculatus. Put plainly: Fungicidal activity against Uromyces appendiculatus inoculated in Phaseolus vulgaris placed in growth room after 24 hr incubation assessed as disease cure after 24 hr of inoculation. It is filed as functional. The procedure, abridged: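 Bean rust curative test with the same plants, spray formulation (acetone/water 1:4 with Tween 20), 100 to 0.001 mg L-1 range and U. appendiculatus inoculum (1 × 10^5 spores mL-1). Compound applied 24 h after inoculation. Read-out expressed as MIC.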

One may read the EC50 as the concentration giving half of the maximal effect. Usually MIC stands for the lowest concentration that inhibits growth of the organism.

≈ marks a conversion by molar mass, not a printed value.

Take `Clc1ccc(COCC(Cn2cncn2)c2ccc(Cl)cc2Cl)c(Cl)c1` (racemic): the EC50 in [1] stood at 0.28 mg/L (≈ 0.649 µM); in assay [2], 0.09 mg/L (≈ 0.209 µM); in assay [3] it was 0.35 mg/L (≈ 0.812 µM); in assay [4] it was 1 mg/L (≈ 2.32 µM); in assay [5] it was 0.65 mg/L (≈ 1.51 µM); in assay [7], 0.18 mg/L (≈ 0.417 µM). Further, the EC50 in assay [9] was 12 mg/L (≈ 27.8 µM). In addition, the results for the MIC in assay [6] and in assay [8] were 10 mg/L (≈ 23.2 µM) and 30 mg/L (≈ 69.6 µM), respectively.

Turning to `O=[N+]([O-])c1ccc(COCC(Cn2cncn2)c2ccc(Cl)cc2Cl)cc1` (racemic), the EC50 was determined as 0.15 mg/L (≈ 0.368 µM) in [1]; 0.08 mg/L (≈ 0.196 µM) in assay [2]; 0.75 mg/L (≈ 1.84 µM) in assay [3]; 2.8 mg/L (≈ 6.88 µM) in [4]; 0.18 mg/L (≈ 0.442 µM) in assay [5]; 0.09 mg/L (≈ 0.221 µM) in [7]. Also, in assay [9], the EC50 is greater than 200 mg/L. Further, the values for the MIC in assay [6] and in assay [8] were 10 mg/L (≈ 24.6 µM) and 43 mg/L (≈ 106 µM), respectively.

For the compound `Clc1ccc(C(COCc2ccc(OCc3ccc(OCc4ccccc4)cc3)cc2)Cn2cncn2)c(Cl)c1` (racemic), the EC50 in assay [2] was 0.2 mg/L (≈ 0.348 µM); in assay [3] it was 0.2 mg/L (≈ 0.348 µM); in [4], 100 mg/L (≈ 174 µM); in [5], 0.16 mg/L (≈ 0.278 µM); in assay [7], 0.18 mg/L (≈ 0.313 µM); in [9], greater than 200 mg/L. Moreover, the MIC in assay [8] is greater than 100 mg/L.

With `Clc1ccc([C@H](COCc2ccccc2)Cn2cncn2)c(Cl)c1`, the EC50 is 0.25 mg/L (≈ 0.69 µM) in [1]; less than 0.1 mg/L in assay [2]; 0.5 mg/L (≈ 1.38 µM) in assay [3]; 3 mg/L (≈ 8.28 µM) in assay [4]; 0.41 mg/L (≈ 1.13 µM) in [5]; 0.16 mg/L (≈ 0.442 µM) in assay [7]. For the same compound, the EC50 in assay [9] was found to be 18 mg/L (≈ 49.7 µM). Further, the results for the MIC in assay [6] and in assay [8] were 80 mg/L (≈ 221 µM) and 50 mg/L (≈ 138 µM), respectively.

For the compound `Clc1ccc(C(COCc2ccccc2)Cn2cncn2)c(Cl)c1` (racemic), the EC50 in [1] stood at 0.18 mg/L (≈ 0.497 µM); in assay [2], 0.14 mg/L (≈ 0.386 µM); in [3] it was 0.7 mg/L (≈ 1.93 µM); in [4], 1.6 mg/L (≈ 4.42 µM); in assay [5], 0.35 mg/L (≈ 0.966 µM); in assay [7] it was 0.2 mg/L (≈ 0.552 µM). In assay [9], the EC50 worked out at 5 mg/L (≈ 13.8 µM). The MIC in [10] turned out to be 35 mg/L (≈ 96.6 µM); in assay [6] it was 50 mg/L (≈ 138 µM); in assay [8], 30 mg/L (≈ 82.8 µM).

In the case of `Clc1ccc(C(COCc2cccc(Oc3ccccc3)c2)Cn2cncn2)c(Cl)c1` (racemic), the EC50 in assay [1] amounted to 150 mg/L (≈ 330 µM); in assay [2] it was 0.16 mg/L (≈ 0.352 µM); in [3], 0.85 mg/L (≈ 1.87 µM); in assay [4], 8 mg/L (≈ 17.6 µM); in assay [5] it was 5 mg/L (≈ 11 µM); in assay [7], 0.14 mg/L (≈ 0.308 µM). Also, the EC50 in [9] is greater than 200 mg/L. The MIC in assay [6] stood at 12 mg/L (≈ 26.4 µM); in [8] it was 50 mg/L (≈ 110 µM).

As for `C=C(C)COCC(Cn1cncn1)c1ccc(Cl)cc1Cl` (racemic), the EC50 in assay [1] is 0.1 mg/L (≈ 0.307 µM); in assay [2] it was 0.25 mg/L (≈ 0.766 µM); in assay [3], 0.75 mg/L (≈ 2.3 µM); in [4] it was 1.2 mg/L (≈ 3.68 µM); in assay [5], 0.5 mg/L (≈ 1.53 µM); in [7] it was 0.15 mg/L (≈ 0.46 µM). Also, the EC50 in [9] worked out at 13 mg/L (≈ 39.8 µM). Moreover, the MIC came out at 50 mg/L (≈ 153 µM) in assay [6] and 150 mg/L (≈ 460 µM) in assay [8].

On to `Clc1ccc(C(COCc2cccs2)Cn2cncn2)c(Cl)c1` (racemic), for which the EC50 in [1] came to 0.2 mg/L (≈ 0.543 µM); in assay [2], 0.1 mg/L (≈ 0.272 µM); in [3], 0.7 mg/L (≈ 1.9 µM); in assay [4], 2 mg/L (≈ 5.43 µM); in assay [5], 1.2 mg/L (≈ 3.26 µM); in assay [7], 0.2 mg/L (≈ 0.543 µM). Also, in [9], the EC50 was 1.5 mg/L (≈ 4.07 µM). For the same compound, the MIC was 100 mg/L (≈ 272 µM) in assay [6] and 200 mg/L (≈ 543 µM) in [8].

`C=C(Cl)COCC(Cn1cncn1)c1ccc(Cl)cc1Cl` (racemic): the EC50 in assay [2] amounted to 0.5 mg/L (≈ 1.44 µM); in [3], 2 mg/L (≈ 5.77 µM); in [4], 0.8 mg/L (≈ 2.31 µM); in [5] it was 0.5 mg/L (≈ 1.44 µM); in assay [7], 0.23 mg/L (≈ 0.664 µM); in [9], 12 mg/L (≈ 34.6 µM). The MIC in assay [8] is greater than 100 mg/L.

For `C#CCOCC(Cn1cncn1)c1ccc(Cl)cc1Cl` (centres undefined), the EC50 in [2] stood at 0.5 mg/L (≈ 1.61 µM); in [3] it was 1.4 mg/L (≈ 4.51 µM); in assay [4], 3.6 mg/L (≈ 11.6 µM); in assay [5] it was 0.5 mg/L (≈ 1.61 µM); in assay [7] it was 0.3 mg/L (≈ 0.967 µM); in assay [9], 25 mg/L (≈ 80.6 µM). Also, in assay [8], the minimum inhibitory concentration (MIC) was greater than 100 mg/L.

As to `N#CCCOCC(Cn1cncn1)c1ccc(Cl)cc1Cl` (racemic), the EC50 in assay [1] came to 8.5 mg/L (≈ 26.1 µM); in assay [2] it was 4 mg/L (≈ 12.3 µM); in assay [3], 32 mg/L (≈ 98.4 µM); in assay [4], 18 mg/L (≈ 55.4 µM); in assay [5] it was 20 mg/L (≈ 61.5 µM); in assay [7], 4 mg/L (≈ 12.3 µM). In addition, the concentration giving a half-maximal response (EC50) in [9] is 32 mg/L (≈ 98.4 µM). Besides, the MIC was 60 mg/L (≈ 185 µM) in [6] and 250 mg/L (≈ 769 µM) in assay [8].

Values taken from ChEMBL document CHEMBL3045489, “Synthesis, fungicidal activity, and QSAR of a series of 2-dichlorophenyl-3-triazolylpropyl ethers” (J Agric Food Chem, 2000).
